ChEMBL document CHEMBL4308899, “Design, synthesis and QSAR study of 2'-hydroxy-4'-alkoxy chalcone derivatives that exert cytotoxic activity by the mitochondrial apoptotic pathway” (Bioorg Med Chem, 2019)
The source made the active and inactive calls. No cut-off for these calls is given here.

How the values were obtained:
PC-3 [1] = test: Antiproliferative activity against human PC3 cells after 48 hrs by CellTiter 96 AQueous one solution cell proliferation assay; type: functional, cell-based; settings: PC-3, 48 h
Summary of the method: (§1)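 Cells plated at 8000/well; test agents dissolved in DMSO and tested at 80, 8, 0.8, 0.08 and 0.008 μg/mL for 48 h at 37°C, 5% CO2. PC3 and CaSki were grown in RPMI-1640, MCF7 in Eagle's MEM, with 10% FBS and 2 mM glutamine. Podophyllotoxin served as positive control. Viability read by MTS-type reagent absorbance at 450 nm. Triplicates in three independent experiments; IC50 by regression.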

Ca-Ski = test: Antiproliferative activity against human CaSki cells after 48 hrs by CellTiter 96 AQueous one solution cell proliferation assay; type: functional, cell-based; summary of the method: as §1
BJ = test: Cytotoxicity against human BJ cells after 48 hrs by CellTiter 96 AQueous one solution cell proliferation assay; type: cell-based
MCF7 = test: Antiproliferative activity against human MCF7 cells after 48 hrs by CellTiter 96 AQueous one solution cell proliferation assay; type: functional, cell-based; settings: MCF7, 48 h; summary of the method: as §1
[2] = Antiproliferative activity against human HF6 cells after 48 hrs by CellTiter 96 AQueous one solution cell proliferation assay; type: functional, cell-based
PC-3 [3] = test: Induction of apoptosis in human PC3 cells assessed as upregulation of Bax mRNA expression after 48 hrs by RT-PCR analysis; type: functional, cell-based
Summary of the method: (§2)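 PC3 cells (1.25×10^5) were treated 48 h, then RNA was isolated. Bcl-2 and Bax mRNA were measured by RT-PCR with GAPDH as internal control.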

PC-3 [4] = test: Induction of apoptosis in human PC3 cells assessed as down regulation of Bcl2 mRNA expression after 48 hrs by RT-PCR analysis; type: functional, cell-based; summary of the method: as §2
PC-3 [5] = test: Cell cycle arrest in human PC3 cells assessed as accumulation at G1 phase at 13.75 uM after 48 hrs by RNAse/propidium iodide staining-based flow cytometric analysis (reference value: 55.6%); type: functional
PC-3 [6] = test: Cell cycle arrest in human PC3 cells assessed as accumulation at sub-G1 phase at 13.75 uM after 48 hrs by RNAse/propidium iodide staining-based flow cytometric analysis (reference value: 0.00%); type: functional
PC-3 [7] = test: Induction of apoptosis in human PC3 cells assessed as increase in caspase 3/7 activity by Caspase 3/7-Glo luminescence assay; type: functional, cell-based
Summary of the method: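 PC3 cells (8000) were treated, and caspase-3/7 activity was then read by Caspase-Glo 3/7 luminescence. Results are relative luminescence units versus untreated control; paclitaxel was included as a comparator.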

PC-3 [8] = test: Cell cycle arrest in human PC3 cells assessed as accumulation at G2/M phase at 13.75 uM after 48 hrs by RNAse/propidium iodide staining-based flow cytometric analysis (reference value: 24.9%); type: functional
PC-3 [9] = test: Induction of apoptosis in human PC3 cells assessed as plasma membrane blebbing at IC50 after 48 hrs by acridine orange/ethidium bromide staining-based epifluorescence microscopic analysis; type: functional, cell-based
PC-3 [10] = test: Cell cycle arrest in human PC3 cells assessed as accumulation at S phase at 13.75 uM after 48 hrs by RNAse/propidium iodide staining-based flow cytometric analysis (reference value: 19.7%); type: functional
PC-3 [11] = test: Induction of apoptosis in human PC3 cells assessed as formation of apoptotic bodies at IC50 after 48 hrs by acridine orange/ethidium bromide staining-based epifluorescence microscopic analysis; type: functional, cell-based
PC-3 [12] = test: Induction of apoptosis in human PC3 cells assessed as chromatin condensation at IC50 after 48 hrs by acridine orange/ethidium bromide staining-based epifluorescence microscopic analysis; type: functional, cell-based
PC-3 [13] = test: Cell cycle arrest in human PC3 cells assessed as accumulation at sub-G1 phase at 8.2 uM after 48 hrs by RNAse/propidium iodide staining-based flow cytometric analysis (reference value: 0.00%); type: functional
PC-3 [14] = test: Cell cycle arrest in human PC3 cells assessed as accumulation at S phase at 8.2 uM after 48 hrs by RNAse/propidium iodide staining-based flow cytometric analysis (reference value: 19.7%); type: functional
PC-3 [15] = test: Cell cycle arrest in human PC3 cells assessed as accumulation at G1 phase at 8.2 uM after 48 hrs by RNAse/propidium iodide staining-based flow cytometric analysis (reference value: 55.6%); type: functional
PC-3 [16] = test: Cell cycle arrest in human PC3 cells assessed as accumulation at G2/M phase at 8.2 uM after 48 hrs by RNAse/propidium iodide staining-based flow cytometric analysis (reference value: 24.9%); type: functional
PC-3 [17] = test: Induction of apoptosis in human PC3 cells assessed as chromatin condensation at 0.005 uM after 48 hrs by acridine orange/ethidium bromide staining-based epifluorescence microscopic analysis; type: functional, cell-based
Summary of the method: (§3)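 PC3 cells, 25000 per well in 24-well plates, treated 48 h; H2O2 30 min served as apoptosis control, boiling at 95°C for 10 sec as necrosis control. Cells then exposed to acridine orange/ethidium bromide (100 μg/mL each) and examined by fluorescence microscopy. Scored by nuclear morphology: chromatin condensation, orange condensed chromatin (late apoptosis), apoptotic bodies.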

PC-3 [18] = test: Induction of apoptosis in human PC3 cells assessed as formation of apoptotic bodies at 0.005 uM after 48 hrs by acridine orange/ethidium bromide staining-based epifluorescence microscopic analysis; type: functional, cell-based; summary of the method: as §3
PC-3 [19] = test: Cell cycle arrest in human PC3 cells assessed as accumulation at G2/M phase at 0.12 uM after 48 hrs by RNAse/propidium iodide staining-based flow cytometric analysis (reference value: 24.9%); type: functional
PC-3 [20] = test: Cell cycle arrest in human PC3 cells assessed as accumulation at sub-G1 phase at 0.12 uM after 48 hrs by RNAse/propidium iodide staining-based flow cytometric analysis (reference value: 0.00%); type: functional
PC-3 [21] = test: Cell cycle arrest in human PC3 cells assessed as accumulation at G1 phase at 0.12 uM after 48 hrs by RNAse/propidium iodide staining-based flow cytometric analysis (reference value: 55.6%); type: functional
PC-3 [22] = test: Induction of apoptosis in human PC3 cells assessed as plasma membrane blebbing at 0.005 uM after 48 hrs by acridine orange/ethidium bromide staining-based epifluorescence microscopic analysis; type: functional, cell-based; summary of the method: as §3
PC-3 [23] = test: Cell cycle arrest in human PC3 cells assessed as accumulation at S phase at 0.12 uM after 48 hrs by RNAse/propidium iodide staining-based flow cytometric analysis (reference value: 19.7%); type: functional
PC-3 [24] = test: Antiproliferative activity against human PC3 cells after 72 hrs by CyQuant dye-based assay; type: functional, cell-based; settings: PC-3, 72 h
PC-3 [25] = test: Cell cycle arrest in human PC3 cells assessed as accumulation at S phase at 11.81 uM after 48 hrs by RNAse/propidium iodide staining-based flow cytometric analysis (reference value: 19.7%); type: functional
PC-3 [26] = test: Cell cycle arrest in human PC3 cells assessed as accumulation at sub-G1 phase at 11.81 uM after 48 hrs by RNAse/propidium iodide staining-based flow cytometric analysis (reference value: 0.00%); type: functional
PC-3 [27] = test: Cell cycle arrest in human PC3 cells assessed as accumulation at G2/M phase at 11.81 uM after 48 hrs by RNAse/propidium iodide staining-based flow cytometric analysis (reference value: 24.9%); type: functional
PC-3 [28] = test: Cell cycle arrest in human PC3 cells assessed as accumulation at G1 phase at 11.81 uM after 48 hrs by RNAse/propidium iodide staining-based flow cytometric analysis (reference value: 55.6%); type: functional

SMILES	IC50 (PC-3 [1]) [µM]	IC50 (Ca-Ski) [µM]	IC50 (BJ) [µM]	IC50 (MCF7) [µM]	IC50 [2] [µM]	further results
CCCOc1ccc(C(=O)/C=C/c2ccccc2)c(O)c1	8.08	> 50	16	> 50	–	–
COc1ccc(C(=O)CCc2ccccc2)c(O)c1	> 50	> 50	–	> 50	> 50	–
COc1ccc(C(=O)/C=C/c2ccccc2)c(O)c1Br	47.8	> 50	–	> 50	> 50	–
O=C(/C=C/c1ccccc1)c1ccc(O)cc1O [2',4'-DIHYDROXYCHALCONE]	13.8	–	262	> 50	–	Activity (PC-3 [3]): Active; Activity (PC-3 [4]): Active; Activity (PC-3 [5]): 32.2%; Activity (PC-3 [6]): 16.3%; Activity (PC-3 [7]): Active; Activity (PC-3 [8]): 40.8%; Activity (PC-3 [9]): Active; Activity (PC-3 [10]): 10.7%; Activity (PC-3 [11]): Active; Activity (PC-3 [12]): Active
COc1cc(O)c(C(=O)/C=C/c2ccccc2)cc1Br	> 50	> 50	–	> 50	38.9	–
CCOc1ccc(C(=O)/C=C/c2ccccc2)c(O)c1	8.2	–	208	> 50	–	Activity (PC-3 [13]): 17.9%; Activity (PC-3 [3]): Active; Activity (PC-3 [4]): Active; Activity (PC-3 [7]): Active; Activity (PC-3 [14]): 7.69%; Activity (PC-3 [9]): Active; Activity (PC-3 [15]): 24.3%; Activity (PC-3 [16]): 50.1%; Activity (PC-3 [11]): Active; Activity (PC-3 [12]): Active
CC(=O)Oc1ccc(C(=O)/C=C/c2ccccc2)c(O)c1	10	> 50	21.3	> 50	> 50	–
COc1cc([C@@H]2c3cc4c(cc3[C@H](O)[C@H]3COC(=O)[C@H]23)OCO4)cc(OC)c1OC [PODOFILOX]	0.12	0.3	5	0.28	0.0369	Activity (PC-3 [17]): Active; Activity (PC-3 [18]): Active; Activity (PC-3 [19]): 47%; Activity (PC-3 [20]): 35.6%; Activity (PC-3 [21]): 8.31%; Activity (PC-3 [22]): Active; Activity (PC-3 [23]): 9.82%
O=C(/C=C/c1ccccc1)c1ccc(OCc2ccccc2)cc1O	34.7	> 50	–	> 50	–	–
O=C(/C=C/c1ccccc1O)c1ccccc1O	–	–	–	–	–	IC50 (PC-3 [24]): 10.3 µM
COc1cc(O)c(C(=O)/C=C/c2ccccc2)cc1I	> 50	> 50	–	> 50	> 50	–
COc1ccc(C(=O)/C=C/c2ccccc2)c(O)c1I	34	> 50	–	> 50	> 50	–
COc1ccc(C(=O)/C=C/c2ccccc2)c(O)c1	11.8	–	239	> 50	> 50	Activity (PC-3 [3]): Active; Activity (PC-3 [25]): 16%; Activity (PC-3 [4]): Active; Activity (PC-3 [7]): Active; Activity (PC-3 [26]): 13.6%; Activity (PC-3 [27]): 27.1%; Activity (PC-3 [9]): Active; Activity (PC-3 [28]): 46.8%; Activity (PC-3 [11]): Active; Activity (PC-3 [12]): Active
